Measured values taken from ChEMBL document CHEMBL1268917, “Synthesis and biological evaluation of radio-iodinated benzimidazoles as SPECT imaging agents for NR2B subtype of NMDA receptor” (Bioorg Med Chem, 2010).

What was measured:
[1] = molecular target: Glutamate receptor ionotropic, NMDA 2B (Rattus norvegicus) (UniProt Q00960); experiment: Binding affinity to NR2B receptor in rat cerebellum at 0.09 to 0.14 nM after 30 mins by autoradiography in presence of DTG relative to control; type: tissue-based; conditions: tested as the 125I-labelled form
Method in brief: (§1)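 Rinsed three times 3 min in cold buffer with 1% BSA, dipped in cold water, air-dried, exposed to imaging plates; PSL per mm² in ROIs. Expressed as % control binding; at least triplicate slices from three rats.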

[2] = Octanol-buffer partition coefficient, log D of the compound at pH 7.4; type: physicochemical
[3] = molecular target: Glutamate receptor ionotropic, NMDA 2B (Rattus norvegicus) (UniProt Q00960); experiment: Binding affinity to NR2B receptor in rat hippocampus at 0.09 to 0.14 nM after 30 mins by autoradiography in presence of Ro-256981 relative to control; type: tissue-based; conditions: tested as the 125I-labelled form; method in brief: as §1
[4] = molecular target: Glutamate receptor ionotropic, NMDA 2B (Rattus norvegicus) (UniProt Q00960); experiment: Binding affinity to NR2B receptor in rat cerebral cortex at 0.09 to 0.14 nM after 30 mins by autoradiography in presence of Ro-256981 relative to control; type: tissue-based; conditions: tested as the 125I-labelled form; method in brief: as §1
[5] = Lipophilicity, log P of the compound; type: physicochemical; conditions: octanol/water
[6] = molecular target: Glutamate receptor ionotropic, NMDA 2B (Rattus norvegicus) (UniProt Q00960); experiment: Binding affinity to NR2B receptor in rat hippocampus at 0.09 to 0.14 nM after 30 mins by autoradiography in presence of DTG relative to control; type: tissue-based; conditions: tested as the 125I-labelled form; method in brief: as §1
[7] = molecular target: Glutamate receptor ionotropic, NMDA 2B (Rattus norvegicus, UniProt Q00960); experiment: Displacement of [3H]ifenprodil from NR2B receptor in rat cortical synaptic membranes; type: cell membranes, Membrane
[8] = molecular target: Glutamate receptor ionotropic, NMDA 2B (Rattus norvegicus) (UniProt Q00960); experiment: Binding affinity to NR2B receptor in rat cerebellum at 0.09 to 0.14 nM after 30 mins by autoradiography in presence of Ro-256981 relative to control; type: tissue-based; conditions: tested as the 125I-labelled form; method in brief: as §1
[9] = molecular target: Glutamate receptor ionotropic, NMDA 2B (Rattus norvegicus) (UniProt Q00960); experiment: Binding affinity to NR2B receptor in rat cerebral cortex at 0.09 to 0.14 nM after 30 mins by autoradiography in presence of prazosin relative to control; type: tissue-based; conditions: tested as the 125I-labelled form; method in brief: as §1
[10] = molecular target: Glutamate receptor ionotropic, NMDA 2B (Rattus norvegicus) (UniProt Q00960); experiment: Binding affinity to NR2B receptor in rat hippocampus at 0.09 to 0.14 nM after 30 mins by autoradiography in presence of prazosin relative to control; type: tissue-based; conditions: tested as the 125I-labelled form; method in brief: as §1
[11] = molecular target: Glutamate receptor ionotropic, NMDA 2B (Rattus norvegicus) (UniProt Q00960); experiment: Binding affinity to NR2B receptor in rat cerebellum at 0.09 to 0.14 nM after 30 mins by autoradiography in presence of prazosin relative to control; type: tissue-based; conditions: tested as the 125I-labelled form; method in brief: as §1
[12] = molecular target: Glutamate receptor ionotropic, NMDA 2B (Rattus norvegicus) (UniProt Q00960); experiment: Binding affinity to NR2B receptor in rat cerebral cortex at 0.09 to 0.14 nM after 30 mins by autoradiography in presence of DTG relative to control; type: tissue-based; conditions: tested as the 125I-labelled form; method in brief: as §1

Glutamate receptor ionotropic, NMDA 2B (Rattus norvegicus), sequence (Q00960 27-1482 limits assumed): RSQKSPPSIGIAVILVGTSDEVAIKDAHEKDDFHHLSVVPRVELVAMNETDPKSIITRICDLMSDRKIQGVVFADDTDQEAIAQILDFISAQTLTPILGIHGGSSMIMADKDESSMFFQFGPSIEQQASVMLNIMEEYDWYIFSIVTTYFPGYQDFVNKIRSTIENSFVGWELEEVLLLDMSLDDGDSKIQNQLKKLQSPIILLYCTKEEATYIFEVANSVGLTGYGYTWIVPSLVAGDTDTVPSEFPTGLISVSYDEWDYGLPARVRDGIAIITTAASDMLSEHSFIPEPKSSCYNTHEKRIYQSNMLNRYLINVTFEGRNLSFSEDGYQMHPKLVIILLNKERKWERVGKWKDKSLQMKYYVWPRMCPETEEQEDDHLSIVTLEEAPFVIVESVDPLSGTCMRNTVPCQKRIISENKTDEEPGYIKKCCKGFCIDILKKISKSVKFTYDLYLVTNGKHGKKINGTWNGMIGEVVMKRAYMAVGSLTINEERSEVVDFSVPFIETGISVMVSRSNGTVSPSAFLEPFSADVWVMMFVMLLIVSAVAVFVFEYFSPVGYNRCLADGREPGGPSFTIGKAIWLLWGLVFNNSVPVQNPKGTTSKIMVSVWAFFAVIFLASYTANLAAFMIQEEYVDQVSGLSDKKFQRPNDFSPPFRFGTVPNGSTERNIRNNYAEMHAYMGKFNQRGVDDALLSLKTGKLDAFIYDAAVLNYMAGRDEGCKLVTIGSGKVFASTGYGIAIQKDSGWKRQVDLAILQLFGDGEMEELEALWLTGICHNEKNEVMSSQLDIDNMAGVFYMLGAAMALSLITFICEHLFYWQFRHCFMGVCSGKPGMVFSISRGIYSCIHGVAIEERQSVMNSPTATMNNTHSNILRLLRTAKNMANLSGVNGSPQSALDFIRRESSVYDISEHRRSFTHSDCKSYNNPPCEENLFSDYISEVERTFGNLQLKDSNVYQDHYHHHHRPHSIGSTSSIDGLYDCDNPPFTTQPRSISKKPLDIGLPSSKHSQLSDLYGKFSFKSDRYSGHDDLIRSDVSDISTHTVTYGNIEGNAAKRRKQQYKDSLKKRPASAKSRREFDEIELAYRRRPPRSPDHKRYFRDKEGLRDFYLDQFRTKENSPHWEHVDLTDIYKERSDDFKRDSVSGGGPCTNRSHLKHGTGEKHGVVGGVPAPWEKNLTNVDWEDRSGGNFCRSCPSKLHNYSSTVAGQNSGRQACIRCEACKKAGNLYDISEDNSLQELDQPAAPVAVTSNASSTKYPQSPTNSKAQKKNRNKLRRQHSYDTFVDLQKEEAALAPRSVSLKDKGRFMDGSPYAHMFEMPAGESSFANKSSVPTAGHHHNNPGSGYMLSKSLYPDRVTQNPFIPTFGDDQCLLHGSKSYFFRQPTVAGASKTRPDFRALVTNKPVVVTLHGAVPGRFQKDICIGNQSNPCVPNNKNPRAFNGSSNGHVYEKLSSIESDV
Glutamate receptor ionotropic, NMDA 2B, sequence (Q00960 whole entry): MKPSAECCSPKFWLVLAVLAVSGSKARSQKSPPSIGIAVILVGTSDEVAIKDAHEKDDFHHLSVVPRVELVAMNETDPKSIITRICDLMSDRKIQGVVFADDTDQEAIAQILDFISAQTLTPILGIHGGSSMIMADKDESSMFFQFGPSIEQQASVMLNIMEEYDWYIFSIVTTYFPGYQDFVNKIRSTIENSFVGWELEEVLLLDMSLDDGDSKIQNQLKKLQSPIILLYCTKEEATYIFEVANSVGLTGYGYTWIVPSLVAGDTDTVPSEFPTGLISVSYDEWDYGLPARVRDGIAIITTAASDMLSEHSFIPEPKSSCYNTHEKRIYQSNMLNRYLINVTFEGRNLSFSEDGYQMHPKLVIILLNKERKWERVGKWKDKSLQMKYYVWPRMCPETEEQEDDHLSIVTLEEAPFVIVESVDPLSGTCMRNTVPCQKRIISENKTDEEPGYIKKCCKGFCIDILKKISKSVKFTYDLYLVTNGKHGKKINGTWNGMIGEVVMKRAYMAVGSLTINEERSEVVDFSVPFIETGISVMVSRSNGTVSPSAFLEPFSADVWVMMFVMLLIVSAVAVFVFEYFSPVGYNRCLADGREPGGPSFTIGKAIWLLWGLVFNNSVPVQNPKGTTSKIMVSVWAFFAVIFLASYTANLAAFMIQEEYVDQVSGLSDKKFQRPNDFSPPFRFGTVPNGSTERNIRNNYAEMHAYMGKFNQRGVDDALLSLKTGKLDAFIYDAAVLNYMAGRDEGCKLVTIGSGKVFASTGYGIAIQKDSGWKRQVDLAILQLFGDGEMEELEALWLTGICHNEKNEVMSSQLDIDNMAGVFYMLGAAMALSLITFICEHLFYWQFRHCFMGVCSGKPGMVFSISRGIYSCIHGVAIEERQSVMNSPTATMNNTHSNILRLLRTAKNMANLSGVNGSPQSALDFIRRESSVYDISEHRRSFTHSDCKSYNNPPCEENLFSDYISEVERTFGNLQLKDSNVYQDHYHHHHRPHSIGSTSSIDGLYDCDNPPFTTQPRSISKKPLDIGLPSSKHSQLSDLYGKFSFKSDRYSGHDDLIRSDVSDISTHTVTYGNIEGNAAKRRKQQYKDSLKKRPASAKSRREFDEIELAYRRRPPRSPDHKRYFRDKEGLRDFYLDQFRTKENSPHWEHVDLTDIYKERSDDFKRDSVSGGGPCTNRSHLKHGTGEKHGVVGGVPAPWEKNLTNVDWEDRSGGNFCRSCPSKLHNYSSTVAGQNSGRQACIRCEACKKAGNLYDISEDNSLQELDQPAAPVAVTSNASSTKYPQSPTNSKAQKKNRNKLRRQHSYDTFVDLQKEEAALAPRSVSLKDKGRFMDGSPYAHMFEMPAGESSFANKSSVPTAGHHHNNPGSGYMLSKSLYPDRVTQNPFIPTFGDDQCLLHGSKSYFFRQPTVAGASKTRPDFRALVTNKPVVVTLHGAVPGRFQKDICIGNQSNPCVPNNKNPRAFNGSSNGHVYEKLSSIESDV

- Activity [1]: 101%
- logD [2]: 3.95
- Activity [3]: 50.9%
- Activity [4]: 58.3%
- logP [5]: 3.95
- Activity [6]: 105%
- Ki [7]: 7.28 nM
- Activity [8]: 91.8%
- Activity [9]: 95.6%
- Activity [10]: 92.6%
- Activity [11]: 103%
- Activity [12]: 93.5%
SMILES: Oc1ccc2nc(CN3CCC(Cc4ccc(I)cc4)CC3)[nH]c2c1
